Test system: MS2 coat protein
Test: apparent Kd, MS2 coat protein; higher = weaker binding; RNA-MaP array; FMN 200 µM where present
Procedure, shortened: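 Green signal from SNAP-549-labelled MS2 coat protein was normalised to red-channel RNA signal and to the median Fmax of control clusters. The protein was titrated from 0.7 or 1.5 nM, doubling to 3 µM, without and then with constant ligand, over designs transcribed by stalled E. coli RNA polymerase on Illumina sequencing-chip clusters, in 100 mM Tris-HCl pH 7.5, 80 mM KCl, 4 mM MgCl2, BSA, DTT, yeast tRNA and Tween-20. The apparent Kd is the median of filtered per-cluster binding-curve fits.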

[1] = designed as: OFF switch for flavin mononucleotide, no ligand
[2] = ligand present: flavin mononucleotide, designed as: OFF switch for flavin mononucleotide
[3] = designed as: ON switch for flavin mononucleotide, no ligand
[4] = ligand present: flavin mononucleotide, designed as: ON switch for flavin mononucleotide

| Sequence | apparent Kd [1] [nM] | apparent Kd [2] [nM] | apparent Kd [3] [nM] | apparent Kd [4] [nM] |
| --- | --- | --- | --- | --- |
| AGGCGGAAAGUCAGGAUAUCUUGACCAAAGGGUUGAGAGAAGGGACAUGAGGAUCACCCAUGUGGCGACCGCCA | 37.5 | 67.9 |  |  |
| AUGGUUGUCGUAGGAUAUGUAGGAUAUUCCUACAUGAGGAUCACCCAUGUUCGCAUGGAAGAAGGACGGAAGGACGAUGACCAA |  |  | 249 | 118 |
| UAUAUGUCAGGAUAUCGAUUGGAAUGGAAUUUAGUUUUGGUCGAGAAGGGACAUGAGGAUCACCCAUGUUUUUC | 38.7 | 215 |  |  |
| AUUGUUAAGGUAGGAUAUAGUAAAAUGAUUUAAUUAGAAGGAUCUCACAUGAGGAUCACCCAUGUAAUAGGAUUACCCAUGUAU | 32.8 | 23.6 |  |  |
| UUCACGUAUAUAGGAUAUGCGGGCAAAUAACGCGCAGAAGGAUAUACAUGAGGAUCACCCAUGUAUUGAGACCUCAUACGCCGC | 7.47 | 9.38 |  |  |
| GAGUGGAAGGCCGCUACAUGAGGAUCACCCAUGUGCUAAGCACAGGAUAUCGCGCUGGCCCGGCGCGAGAAGGGUGACGGCCUG |  |  | 674 | 324 |
| GUGUACAGAGGAUAUAUAUGGGCAUGGAAACAUGCAACUUCACAUGAGGAUCACCCAUGUAGAAGGCUGUACAC | 27.3 | 182 |  |  |
| UAUAUAUAGUAAGGAUAUGUAUAUUUUUUAUAAACAGAAGGUACUGACAUGAGGAUCACCCAUGUUUUAGUGUGGGCAUGUAGA | 79.3 | 122 |  |  |
| GCGAAGAACGAGAAGGCCACUACAUGAGGAUCACCCAUGUCGUGGUGUAUUGGAGGAUAUCGAUCGGCGUCUCAUGAGGACAUA | 5.35 | 5.44 |  |  |
| AUUGUUUUCAUAGGAUAUUGACAUUUAUUUAUUCAAGAAGGAUGAUUACAUGAGGAUCACCCAUGUUAUUAUGGAUUAACUAGU | 23.7 | 43.2 |  |  |
| AACAGCUCGUCAGGAUAUAUAUACUUAUAUUGUAUUUAUGUACAUGAGGAUCACCCAUGUUGUUAGUAGAAGGGACGAGCUGAA | 7.61 | 7.16 |  |  |
| GGAGCACACAUUAACAUGAGGAUCACCCAUGUCAAAAGACAUGAGGAUAUGGAUCCGAAAAGGAUCCAGAAGGCAUUGUGCUCC |  |  | 372 | 28.2 |
| GGAAAGUGAGGAUAUGCAUAACAAACACAAACACAAACAAAGCAGAAGGCACAUGAGGAUCACCCAUGUAAACA | 21.1 | 18.1 |  |  |
| UGUUGGAGCAGAGGAUAUUACAUGAGGAUCACCCAUGUAUGAACCAAUAGCUGGAAACAGCAAUGUAAGAAGGCUGCUCCGACA | 12.1 | 161 |  |  |
| CGUAUGUCAGGAUAUGUGUAUGCCGCUCAGGGCGAGCGGCAGCAGAAGGGACAUGAGGAUCACCCAUGUUCGGG | 62.5 | 127 |  |  |
| UAUACUUACGAAGGAUAUGGUUACAUGAGGAUCACCCAUGUAUGUAUGUUGAUCGUGUAUCUUAACCAGAAGGUCGUCACUAUA | 44.9 | 56.5 |  |  |
| UAUGUACGAGGAUAUACAUAGAUACAGAUACAUGUAGACGUACAUGAGGAUCACCCAUGUAGAAGGCGUAUAUA | 101 | 122 |  |  |
| AAAACAUGAGGAUCACCCAUGUAAAGAUCGGAAAGUUAGAGUGAGGAUAUACAAAAUUUUAUAUAGUAGAAGGCACUGGGUACA |  |  | 34.6 | 33.5 |
| CAAGGUGGAGGAUAUACAUGAGGAUCACCCAUGUAAGGACAAUAAAUAAGAUGAAGAAGUAGAAGGCCACUCAA | 41.4 | 46.3 |  |  |
| ACCUUACAUGAGGAUCACCCAUGUCAGGAUAUCUCGGGCGGCUGGAGACCAGCCGCCCAGAGAAGGGACGAGGA | 14.4 | 15.6 |  |  |
| UGCAUGCUAGGAUAUACGAAACAUUAGGGUUCGUCGUAUGAACAUGAGGAUCACCCAUGUAGAAGGAGCGUGCU | 18.4 | 34.3 |  |  |

| Sequence | apparent Kd [1] [nM] | apparent Kd [2] [nM] | apparent Kd [3] [nM] | apparent Kd [4] [nM] |
| --- | --- | --- | --- | --- |
| CACUCGUGUCUAGGAUAUGAGUGACAAGCACGAGAUUUUCUCGACGCUAGCUCAGAAGGAGACAUGAGGAUCACCCAUGUAAGG | 85.3 | 16.6 |  |  |
| UCACGGGAUUGAGGAUAUAUAUGAAUUUUUUUUAUAGAAGGCAAAAUGUUAGAUUAUUCACUAUACAUGAGGAUCACCCAUGUU | 26.9 | 24.2 |  |  |
| ACAUGAGGAUCACCCAUGUAGAGUGAAGAAGGUAGAUACUUGUGACUCUCCCAUGUACAUAGGACUGAGGAUAUUCUAAUAAUU |  |  | 24.2 | 20.9 |
| GGUCGUCAAGUCAGGAUAUCGUUUAGUCGGUGUAACGAGAAGGGACAUGAGGAUCACCCAUGUCGUCUCAUCAG | 18.8 | 25.8 |  |  |
| UAAAUACAUGAGGAUCACCCAUGUCAGGAUAUAUUACGCCCGCCAAGCGAGCGCGUCUAUAGAAGGGACGGUGA | 33.3 | 33.2 |  |  |
| CAGACCGGCGCAGGAUAUGUCGACAUGAGGAUCACCCAUGUAAGCCUCGUCUGGUCCGGUGUGUGACAGAAGGGUGUCGGCCAA | 13.1 | 38.1 |  |  |
| UGGUACUAGGGAGGAUAUGUGAAGAUACAUGAGGAUCACCCAUGUUUAAGAAUGCCGAGAGGCAACUAGAAGGCCCUAGUACCU |  |  | 8.5 | 5.65 |
| CGCUACAGCCAGAAGGACAUGAGGAUCACCCAUGUAGGAUAUGGGAGACGCAGUCCCGUGUAGAGAAACUACGCUACUGUAGCG |  |  | 430 | 183 |
| UAAAUUUUGUAAGGAUAUACACGAGAUUCAAGUGUAGAAGGUACUUACAUGAGGAUCACCCAUGUAUACAUGGAUCAUAGAUAU |  |  | 305 | 63.9 |
| GGACCGUGCAGAGUUGGCGGUCGGCAGGAUAUGACAUGAGGAUCACCCAUGUGAACUCCAUUGGGUCAGAAGGGCCACGACACA | 17.6 | 78 |  |  |
| AAUAACAGAGGAUAUACUAUUUUAUGUGUUUAUUGUUUUAAACAUGAGGAUCACCCAUGUAGAAGGCUGAUUAA | 69.7 | 105 |  |  |
| CCGCAGUGUCUUCAGAAGACAUGAGGAUCACCCAUGUACCAGGAGGAUAUAGUGCGCUUUCCGCGCUAGAAGGCUUGGAUAUAG | 115 | 70.8 |  |  |
| AAUUAAUUAAUUAAUUGCUGACAUACAUGAGGAUCACCCAUGUAGGAUAUCGUCAGGAAUACUGACGAGAAGGACAUAGUCAGC | 14.9 | 16.3 |  |  |
| CACUGCAAUGUAGGAUAUCGACUGGAAUACAGUCGAGAAGGACAUGAGGAUCACCCAUGUACUAUGAGUGAAUAAUAAGCAGUG | 88.9 | 834 |  |  |
| AAGAAGUCAGGAUAUGCAUGGCGGGACUUGCGUCGUGGCGUGCAGAAGGGACAUGAGGAUCACCCAUGUAAAGU | 49 | 45.4 |  |  |
| GUAUUAAAGAUCCAUUUUUACAACAUGAGGAUCACCCAUGUGCAGGAUAUCGUGUGUUUUAUAUUCGAGAAGGGCAAAUUCAUU | 51.8 | 109 |  |  |
| CCCACGAAAGUCGAACGAUGUACGAGAAGGACAAUAACAUGACAUGAGGAUCACCCAUGUGCCAUGUAGGAUAUCGUACAUGGG | 8.55 | 8.17 |  |  |
| UGUCAGAUGGUAGGAUAUCCAUAUCGCGUGUCCCUUUCCUAACAUGAGGAUCACCCAUGUCGGUGGGAGAAGGGCCGUAUGGUG | 13.2 | 12.1 |  |  |
| AGGUAGCAAGGAUAUACAACUUUGGGCACUGCCUCUUGGAGACAUGAGGAUCACCCAUGUAGAAGGUGCAGGCC | 13.2 | 33.9 |  |  |
| AGAAUAGAAAGAUUAAUAUGAAUACAUGAGGAUCACCCAUGUAAGGAUAUCGACGUCAAUGACGUCGAGAAGGUACAUAAUAAG | 17.7 | 17.6 |  |  |

From the EternaBench riboswitch data
